The results in this text go back to ChEMBL document CHEMBL1122517, “2-Phenylindoles. Relationship between structure, estrogen receptor affinity, and mammary tumor inhibiting activity in the rat” (1984).

The target of assay [1] is Estrogen receptor (Bos taurus) (UniProt Q9XSB5+P49884). As to the kind of experiment: Relative binding affinity for the calf uterine estrogen receptor measured as the ratio of molar concentration of 17-beta-estradiol (E2) and inhibitor required to decrease the amount of bound [3H]E2 by 50%. In kind it is protein assay. Summed up: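 Competitive binding in calf uterine cytosol with 5×10^-9 M [3H]estradiol, 18 h at 4 °C, Tris/EDTA buffer (0.01 M, pH 7.5). Unbound ligand was removed with dextran-coated charcoal (90 min, 4 °C) and supernatant radioactivity counted. Six competitor concentrations gave 10–90% bound. From semilog plots, RBA = ratio of molar concentrations of estradiol to compound giving 50% decrease in binding, ×100.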

Assay [2] deals with T1, Estrogen receptor (Mus musculus) (UniProt O08537+P19785). As to the kind of experiment: Uterotrophic activity in mice as uterus dry weight (mg)/body weight (g) *100 at 25 ug dose. In kind it is functional, tissue-based. The gist of the method: (§1)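 Immature 19-day-old female NMRI mice, groups of 10. Compound dose per animal in olive oil (50 µL) sc on 3 consecutive days. Mice were killed 24 h after the last injection. Uteri were Bouin-fixed 20 h, cleaned, washed with alcoholic LiCl, and dried at 100 °C for 24 h. Effect = uterine dry weight (mg)/body weight (g) ×100; mean ± SD.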

Assay [3] has as its target T1, Estrogen receptor (Mus musculus). As to the kind of experiment: Uterotrophic activity in mice as uterus dry weight (mg)/body weight (g) *100 at 5 ug dose. It counts as functional, tissue-based. Summed up:
as §1

Assay [4] has the same target. Briefly: Uterotrophic activity in mice as uterus dry weight (mg)/body weight (g) *100 at 1 ug dose. In kind it is functional, tissue-based. The gist of the method:
as §1

Assay [5] has the same target. As to the kind of experiment: Percentage inhibition of uterotrophic activity at 5 ug dose. It counts as functional. Summed up:
(§2)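 Antiuterotrophic test in immature 19-day-old female NMRI mice (n=10), dosed sc on 3 consecutive days with 0.4 µg estrone per animal per day plus compound in olive oil. Uterine dry weight/body weight ×100 was read 24 h after the last dose. Inhibition % = 100 − [(E_S,T − E_V)/(E_S − E_V)]×100.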

The target is the same in assay [6]. Briefly: Anti-uterotrophic activity in mice as uterus dry weight (mg)/body weight (g) *100 at 25 ug dose. In kind it is functional, tissue-based. Summed up: (§3)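 Immature female NMRI mice, 19 days old, groups of 10, given sc injections on 3 consecutive days. Each injection held 0.4 μg estrone plus the indole dose per animal, in olive oil (50 μL). Killed 24 h after the last injection. Uteri were fixed in Bouin solution, washed, and dried 24 h at 100 °C. Read-out was uterine dry weight (mg)/body weight (g) × 100, mean ± SD.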

For assay [7] the target is unchanged. Briefly: Percentage inhibition of uterotrophic activity at 25 ug dose. In kind it is functional. Summed up: as §2
Assay [8] shares this target. As to the kind of experiment: Uterotrophic activity in mice as uterus dry weight (mg)/body weight (g) *100 at 125 ug dose. It counts as functional, tissue-based. The gist of the method:
as §1

Assay [9] shares this target. Briefly: Anti-uterotrophic activity in mice as uterus dry weight (mg)/body weight (g) *100 at 125 ug dose. It counts as functional, tissue-based. Summed up:
as §3

For assay [10] the target is unchanged. As to the kind of experiment: Percentage inhibition of uterotrophic activity at 125 ug dose. It counts as functional. The gist of the method:
as §2

Assay [11] has the same target. Briefly: Anti-uterotrophic activity in mice as uterus dry weight (mg)/body weight (g) *100 at 5 ug dose. In kind it is functional, tissue-based. Summed up:
as §3

Assay [12] shares this target. Briefly: Anti-uterotrophic activity in mice as uterus dry weight (mg)/body weight (g) *100 at 1 ug dose. It counts as functional, tissue-based. Summed up:
as §3

Assay [13] has the same target. Briefly: Uterotrophic activity in mice as uterus dry weight (mg)/body weight (g) *100 at 0.2 ug dose. It counts as functional, tissue-based. The gist of the method: as §1
For assay [14] the target is unchanged. Briefly: Percentage inhibition of uterotrophic activity at 1 ug dose. In kind it is functional. Summed up: as §2
Assay [15] is filed under the species Rattus norvegicus. Briefly: Change in body weight of DMBA-induced mammary carcinoma tumor bearing rats at 1.8 mg dose. It counts as functional. Summed up: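 DMBA-induced tumor-bearing Sprague-Dawley rats (20 mg DMBA by gavage at 50 days old), randomized when tumor area exceeded 140 mm². Dose per kg was given sc in olive oil, single dose daily Monday to Thursday, double dose Friday. Body weight was measured twice weekly. Read-out was % change in body weight.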

The species named for assay [16] is Rattus norvegicus. Briefly: Percent unchanged DMBA-induced mammary carcinoma tumors in rats at 1.8 mg dose. It counts as functional. The gist of the method:
(§4)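 Female Sprague-Dawley rats, 50 days old, given a single 20 mg DMBA dose in 1 mL olive oil by gavage. Rats were palpated twice weekly from day 30, and those without tumors by day 70 were discarded. Rats were randomized once tumor area exceeded 140 mm². Drug dose was per kg in olive oil (1 mL/kg) sc, single dose Mon–Thu and double dose Fri. Tumor area (caliper, two perpendicular axes) and body weight were measured twice weekly.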

Assay [17] is filed under the species Rattus norvegicus. As to the kind of experiment: Number of DMBA-induced mammary carcinoma tumors in rats at 1.8 mg dose. It counts as functional. Summed up: (§5)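 DMBA-induced tumors in Sprague-Dawley rats, entered when tumor area exceeded 140 mm². Dose per kg was given sc in olive oil, daily Monday to Thursday with a double dose Friday. Tumors were measured by calipers twice weekly. Tumor number was counted at the start of the test. Complete remission meant the tumor was no longer palpable. Partial remission meant reduction to ≤50% of initial size. New tumor appearance was recorded.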

Assay [18] is filed under the species Rattus norvegicus. Briefly: Partial remission (%) of DMBA-induced mammary carcinoma tumors in rats at 1.8 mg dose. It counts as functional. Summed up:
as §5

For assay [19], the species on record is Rattus norvegicus. Briefly: Percent progressive DMBA-induced mammary carcinoma tumors in rats at 1.8 mg dose. In kind it is functional. Summed up: as §4
For assay [20], the species on record is Rattus norvegicus. As to the kind of experiment: Change in DMBA-induced mammary carcinoma tumor area in rats at 1.8 mg dose; 47-510. In kind it is functional. Summed up:
(§6)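 Female Sprague-Dawley rats got one 20 mg DMBA dose by gavage at 50 days old and were palpated twice weekly from day 30. Rats were randomized once tumor area exceeded 140 mm². Dose (per kg) was given sc in olive oil, once daily Monday to Thursday and doubled on Friday. Tumor area was taken from caliper measurements of two perpendicular axes, twice weekly. Change per animal is given as median % and range.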

The species entered for assay [21] is Rattus norvegicus. Briefly: Formation of new DMBA-induced mammary carcinoma tumors in rats at 1.8 mg dose. It counts as functional. The gist of the method:
as §5

For assay [22], the species on record is Rattus norvegicus. As to the kind of experiment: (§7) Change in DMBA-induced mammary carcinoma tumor area in rats at 1.8 mg dose. It counts as functional. Summed up:
as §6

The species named for assay [23] is Rattus norvegicus. The description is as §7. It counts as functional. Summed up: as §6
This is another data set of the same source.

T1 sequence (O08537 whole entry, looked up): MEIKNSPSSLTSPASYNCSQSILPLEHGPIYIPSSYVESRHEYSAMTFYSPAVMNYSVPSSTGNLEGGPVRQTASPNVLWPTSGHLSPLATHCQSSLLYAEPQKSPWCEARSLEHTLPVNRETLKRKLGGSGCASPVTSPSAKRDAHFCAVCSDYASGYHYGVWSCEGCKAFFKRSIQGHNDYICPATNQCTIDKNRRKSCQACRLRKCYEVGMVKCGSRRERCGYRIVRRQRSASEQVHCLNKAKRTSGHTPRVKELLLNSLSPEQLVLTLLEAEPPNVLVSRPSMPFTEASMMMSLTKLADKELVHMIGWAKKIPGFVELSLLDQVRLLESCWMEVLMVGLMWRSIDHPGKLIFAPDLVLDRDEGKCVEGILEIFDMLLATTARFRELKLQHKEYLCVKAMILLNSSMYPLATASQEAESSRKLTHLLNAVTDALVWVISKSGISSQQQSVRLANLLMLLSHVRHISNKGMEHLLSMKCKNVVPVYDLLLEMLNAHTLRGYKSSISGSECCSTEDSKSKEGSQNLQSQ
T1 sequence (P19785 whole entry, looked up): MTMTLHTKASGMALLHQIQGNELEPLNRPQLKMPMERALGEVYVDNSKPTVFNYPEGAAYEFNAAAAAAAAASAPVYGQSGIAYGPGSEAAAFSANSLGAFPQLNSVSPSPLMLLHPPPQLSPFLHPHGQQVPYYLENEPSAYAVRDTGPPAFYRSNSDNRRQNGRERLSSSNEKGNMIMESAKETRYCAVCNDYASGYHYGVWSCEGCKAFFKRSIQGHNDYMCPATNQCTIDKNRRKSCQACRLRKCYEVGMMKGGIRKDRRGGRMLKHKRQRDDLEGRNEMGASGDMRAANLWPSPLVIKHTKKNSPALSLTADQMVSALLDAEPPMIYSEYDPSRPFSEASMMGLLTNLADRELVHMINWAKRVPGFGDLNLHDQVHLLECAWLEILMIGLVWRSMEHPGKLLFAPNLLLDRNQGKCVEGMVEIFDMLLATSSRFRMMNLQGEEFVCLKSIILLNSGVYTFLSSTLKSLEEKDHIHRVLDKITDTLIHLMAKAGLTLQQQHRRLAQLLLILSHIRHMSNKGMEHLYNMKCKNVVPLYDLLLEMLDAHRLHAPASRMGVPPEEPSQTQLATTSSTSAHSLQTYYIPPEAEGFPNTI

For the compound `Cc1c(-c2ccc(O)cc2)n(C)c2cc(O)ccc12`, the RBA in assay [1] was determined as 10.
With `CCCn1c(-c2ccc(O)cc2)c(C)c2ccc(O)cc21`, the RBA in assay [1] turned out to be 13.
With `CCCn1c(-c2cccc(O)c2)c(C)c2ccc(O)cc21`, in assay [1], the RBA was found to be 3.5.
Same read-out and setting: then `Cc1c(-c2ccc(O)cc2)n(C)c2ccc(O)cc12`, with 4.6.
The term inhibition denotes the relative decrease from the control value, in per cent. A higher inhibition goes with a response far below the control. Turning to `CCn1c(-c2cccc(OC(C)=O)c2)c(C)c2ccc(OC(C)=O)cc21`, the Uterotrophic effect in assay [2] amounted to 30.2; in assay [3], 17.2; in [4], 15.2; in [8], 39.1. In addition, the inhibition in assay [5] was found to be 11%; in [7], 15%; in assay [10], 26%. Also, the Anti-uterotrophic effect worked out at 40.6 in assay [6], 37.4 in [9], 41.7 in assay [11] and 46.9 in assay [12].
On to `CCCn1c(-c2ccc(O)cc2)cc2ccc(O)cc21`, for which the RBA in assay [1] is 8.5.
For `CCCn1c(-c2ccc(O)cc2)c(CC)c2ccc(O)cc21`, the RBA in [1] came to 19.
On the same count and under the same terms, the figure for `CCCCn1c(-c2ccc(O)cc2)cc2ccc(O)cc21` is 4.3; for `Cc1c(-c2ccc(O)cc2)[nH]c2cc(O)ccc12` it is 0.06.
Still for that read-out and setting: the figure for `CCn1c(-c2ccc(O)cc2)c(C)c2ccc(O)cc21` is 33; for `Cc1c(-c2ccc(O)cc2)[nH]c2ccc(O)cc12` it is 0.06; for `CCc1c(-c2ccc(O)cc2)n(CC)c2ccc(O)cc12` it is 23.
With `Cn1c(-c2ccc(O)cc2)cc2cc(O)ccc21`, the RBA in assay [1] was found to be 0.8.
Same read-out and setting: then `CCCCCn1c(-c2ccc(O)cc2)c(C)c2cc(O)ccc21`, with 2.3; and `Cc1c(-c2cccc(O)c2)n(C)c2ccc(O)cc12`, with 0.6.
Still for that read-out and setting: then `CCCn1c(-c2ccc(O)cc2)cc2cc(O)ccc21`, with 18; and `CCn1c(-c2ccc(O)cc2)cc2ccc(O)cc21`, with 16.
Still for that read-out and setting: the figure for `CCn1c(-c2cccc(O)c2)c(C)c2cc(O)ccc21` is 2.2; for `Cc1c(-c2ccc(O)cc2)n(C(C)C)c2cc(O)ccc12` it is 13.
Turning to `Cn1c(-c2ccc(O)cc2)cc2ccc(O)cc21`, in [1], the RBA stood at 3.8.
On the same count and under the same terms, then `CCCc1c(-c2ccc(O)cc2)n(CCC)c2ccc(O)cc12`, with 1.7; and `CCn1c(-c2cccc(O)c2)cc2ccc(O)cc21`, with 1.7.
Turning to `CCc1c(-c2ccc(OC(C)=O)cc2)n(CC)c2ccc(OC(C)=O)cc12`, the Uterotrophic effect in assay [2] is 42.4; in assay [3], 39.1; in [4] it was 29.5; in assay [8], 40.2.
Regarding `CCCCn1c(-c2ccc(O)cc2)c(C)c2cc(O)ccc21`, the RBA in assay [1] came to 4.6.
Same read-out and setting: then `Cc1c(-c2cccc(O)c2)n(C)c2cc(O)ccc12`, with 0.55; and `CCn1c(-c2ccc(O)cc2)c(C)c2cc(O)ccc21`, with 9.5.
Still for that read-out and setting: the figure for `CCn1c(-c2ccc(O)cc2)cc2cc(O)ccc21` is 5.8.
Still for that read-out and setting: the figure for `CCCn1c(-c2cccc(O)c2)c(C)c2cc(O)ccc21` is 7.4.
With `Oc1ccc(-c2cc3cc(O)ccc3[nH]2)cc1`, the RBA in assay [1] stood at 0.01.
Consider `CCc1c(-c2ccc(O)cc2)[nH]c2cc(O)ccc12`, for which, in [1], the RBA was determined as 0.13.
On the same count and under the same terms, then `CCn1c(-c2cccc(O)c2)c(C)c2ccc(O)cc21`, with 3.
With `CC(=O)Oc1ccc(-c2c(C)c3ccc(OC(C)=O)cc3n2C)cc1`, the Uterotrophic effect was found to be 24.2 in assay [2], 21.4 in assay [3], 18.6 in assay [4] and 18.2 in assay [13]. The inhibition in assay [5] worked out at 7%; in assay [7] it was 23%; in assay [14], 31%; in [10], 33%. Further, the Anti-uterotrophic effect in assay [6] came to 34.3; in assay [9], 31.7; in assay [11], 38.2; in assay [12] it was 32.3.
As to `Cc1c(-c2ccc(O)cc2)n(C(C)C)c2ccc(O)cc12`, the RBA in assay [1] was found to be 3.5.
With `CCn1c(-c2cccc(O)c2)cc2cc(O)ccc21`, the RBA in [1] is 1.7.
With `CCCn1c(-c2ccc(O)cc2)c(C)c2cc(O)ccc21`, in assay [1], the RBA was found to be 16.
In the case of `CCc1c(-c2ccc(O)cc2)n(CC)c2cc(O)ccc12`, in [1], the RBA was 21.
Regarding `CCCn1c(-c2ccc(OC(C)=O)cc2)c(C)c2cc(OC(C)=O)ccc21`, the Uterotrophic effect turned out to be 28.5 in assay [2], 23 in assay [3], 21.7 in [4] and 16.7 in assay [13]. Also, in the assay filed under Rattus norvegicus [15], the “Change of body weight” value is recorded as 2%. The inhibition worked out at 37% in [5], 66% in assay [7], 24% in assay [14] and 67% in [10]. The Anti-uterotrophic effect was 29.8 in assay [6], 29.3 in assay [9], 40.3 in assay [11] and 45.2 in [12]. In the assay listed under Rattus norvegicus [16], the Static tumors was 30%. In addition, the No. of tumors in the assay filed under Rattus norvegicus [17] amounted to 34. In the assay filed under Rattus norvegicus [18], the Partial remission stood at 8%. This compound displayed a Progressed tumors in the assay filed under Rattus norvegicus [19] of 55%. The “Change of tumor area” value is 47% in the assay listed under Rattus norvegicus [20], 198% in the assay filed under Rattus norvegicus [22] and 198% in the assay listed under Rattus norvegicus [23]. For the same compound, in the assay listed under Rattus norvegicus [21], the New tumors was found to be 27.
For `CCn1c(-c2ccc(O)cc2)c(C)c2cccc(O)c21`, the RBA in [1] is 0.02.
Consider `CCc1c(-c2ccc(O)cc2)n(C)c2cc(O)ccc12`, for which, in assay [1], the RBA worked out at 5.9.
The same measure, in the same setting: the figure for `Oc1ccc(-c2cc3ccc(O)cc3[nH]2)cc1` is 0.01.
